Experiments:
Rattus norvegicus [1] = assay: Effect on body weight in rat at 1 mg/kg/day administered for 16 days measured on day 16 (reference value: 233 +/- 16 gms); assay type: ADME, organism-based; conditions: in vivo, 384 h
Summary of the method: (§1)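 Male Sprague-Dawley rats with chow and water ad libitum. Compound suspended in 1% CMC-water and given orally by intubation needle at 11:00 a.m., 1, 5, 10 or 50 mg/kg/day, for 16 days. Body weight (g) recorded on days 0, 7 and 16. N = 8.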

Rattus norvegicus [2] = assay: Hypocholesterolemic activity in Sprague-Dawley rat assessed as serum cholesterol level at 5 mg/kg/day, po administered via intubation measured on day 16 by Liebermann-Burchard reaction (reference value: 100 +/- 8%); assay type: functional
Rattus norvegicus [3] = assay: Hypocholesterolemic activity in Sprague-Dawley rat assessed as serum cholesterol level at 1 mg/kg/day, po administered via intubation measured on day 10 by Liebermann-Burchard reaction (reference value: 100 +/- 7%); assay type: functional
Rattus norvegicus [4] = assay: Effect on body weight in rat at 5 mg/kg/day administered for 16 days measured on day 16 (reference value: 233 +/- 16 gms); assay type: ADME, organism-based; conditions: in vivo, 384 h; summary of the method: as §1
Rattus norvegicus [5] = assay: Hypocholesterolemic activity in rat assessed as [14C]cholesterol level in heart at 10 mg/kg/day administered for 1 week measured after 22 hrs on day 7 by scintillation counting analysis (reference value: 0.39 +/- 0.13%); assay type: functional
Summary of the method: (§2)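 Male rats were dosed orally for 1 week (10 mg/kg/day) or with 1% CMC. On day 7 they received 5 μCi [4-14C]cholesterol orally and were killed after 22 hr. Organs were homogenized (10% in water); 0.1-cc aliquots of homogenate, urine, blood or feces were digested with Protosol. Samples were counted in toluene/Triton X-100 (2:1) scintillant with 0.4% PPO and 0.01% POPOP. Results are % of dose per tissue, N = 6.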

Rattus norvegicus [6] = assay: Effect on kidney weight in rat at 1 mg/kg/day administered for 16 days measured 24 hrs after last drug dosage relative to total body weight (reference value: 0.92 +/- 0.04%); assay type: ADME, organism-based; conditions: in vivo
Rattus norvegicus [7] = assay: Effect on food intake in rat at 50 mg/kg/day measured during second week (reference value: 23.4 +/- 1.8 gms); assay type: ADME, organism-based; conditions: in vivo
Summary of the method: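 Male rats dosed orally at 1, 5, 10 or 50 mg/kg/day in 1% CMC. Average food intake in grams per rat per week measured over a 2-week period, first and second weeks reported separately. N = 8, Student's t test against the 1% CMC control.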

Rattus norvegicus [8] = assay: Effect on body weight in rat at 5 mg/kg/day administered for 16 days measured on day 7 (reference value: 173 +/- 12 gms); assay type: ADME, organism-based; conditions: in vivo, 384 h; summary of the method: as §1
Rattus norvegicus [9] = assay: Effect on adrenal gland weight in rat at 10 mg/kg/day administered for 16 days measured 24 hrs after last drug dosage relative to total body weight (reference value: 0.015 +/- 0.003%); assay type: ADME, organism-based; conditions: in vivo
Rattus norvegicus [10] = assay: Effect on heart weight in rat at 1 mg/kg/day administered for 16 days measured 24 hrs after last drug dosage relative to total body weight (reference value: 0.37 +/- 0.04%); assay type: ADME, organism-based; conditions: in vivo
Rattus norvegicus [11] = assay: Decrease in lipase level in rat liver at 10 mg/kg/day administered for 16 days (reference value: 100 +/- 39%); assay type: functional; set-up: scale not given: the % may be the effect or the level left
Rattus norvegicus [12] = assay: Effect on testes weight in rat at 50 mg/kg/day administered for 16 days measured 24 hrs after last drug dosage relative to total body weight (reference value: 1.08 +/- 0.08%); assay type: ADME, organism-based, Testis; conditions: in vivo
[13] = Toxicity in ip dosed CF1 mouse assessed as animal death; assay type: organism-based; conditions: in vivo
Summary of the method: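 Male CF1 mice given active propanones ip over 10 mg to 6 g/kg where solubility allowed; deaths recorded to estimate LD50.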

Rattus norvegicus [14] = assay: Hypocholesterolemic activity in [14C]palmitic acid-treated rat assessed as decrease in 14C fatty acid incorporation into triglyceride fraction in liver at 10 mg/kg/day administered for 1 week by scintillation counting analysis; assay type: functional; set-up: scale not given: the % may be the effect or the level left
Rattus norvegicus [15] = assay: Uterotrophic activity in ovariectomized Sprague-Dawley rat assessed as uterine weight administered for 3 days (reference value: 100 +/- 27%); assay type: organism-based, Uterus; conditions: in vivo, 72 h
Rattus norvegicus [16] = assay: Hypocholesterolemic activity in rat assessed as [14C]cholesterol level in small intestine at 10 mg/kg/day administered for 1 week measured after 22 hrs on day 7 by scintillation counting analysis (reference value: 22.09 +/- 5.68%); assay type: functional; summary of the method: as §2
Rattus norvegicus [17] = assay: Hypocholesterolemic activity in rat assessed as [14C]palmitic acid level in small intestine at 10 mg/kg/day administered for 1 week measured after 22 hrs on day 7 by scintillation counting analysis (reference value: 4.43 +/- 1.43%); assay type: functional
Summary of the method: (§3)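 Male Sprague-Dawley rats on lab chow dosed orally once daily for 1 week at 10 mg/kg/day, suspended in 1% CMC, or given vehicle alone. On day 7, 5 μCi [1-14C]palmitic acid given orally. Killed after 22 hr; organs made into 10% water homogenates. Aliquots of 0.1 cc of homogenate, urine, blood or feces were digested and scintillation counted. Output is % of dose per tissue, N = 6.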

Rattus norvegicus [18] = assay: Effect on spleen weight in rat at 10 mg/kg/day administered for 16 days measured 24 hrs after last drug dosage relative to total body weight (reference value: 0.55 +/- 0.12%); assay type: ADME, organism-based; conditions: in vivo
Rattus norvegicus [19] = assay: Hypocholesterolemic activity in rat assessed as [14C]cholesterol level in brain at 10 mg/kg/day administered for 1 week measured after 22 hrs on day 7 by scintillation counting analysis (reference value: 0.12 +/- 0.04%); assay type: functional; summary of the method: as §2
Rattus norvegicus [20] = assay: Hypocholesterolemic activity in rat assessed as [14C]palmitic acid recovery at 10 mg/kg/day administered for 1 week measured after 22 hrs on day 7 by scintillation counting analysis (reference value: 98%); assay type: functional; summary of the method: as §3
Rattus norvegicus [21] = assay: Hypocholesterolemic activity in rat assessed as [14C]palmitic acid level in vas deferens at 10 mg/kg/day administered for 1 week measured after 22 hrs on day 7 by scintillation counting analysis (reference value: 0.23 +/- 0.05%); assay type: functional; summary of the method: as §3
Rattus norvegicus [22] = assay: Hypocholesterolemic activity in rat assessed as [14C]palmitic acid level in spleen at 10 mg/kg/day administered for 1 week measured after 22 hrs on day 7 by scintillation counting analysis (reference value: 0.46 +/- 0.24%); assay type: functional; summary of the method: as §3
Rattus norvegicus [23] = assay: Hypocholesterolemic activity in rat assessed as [14C]palmitic acid level in urine at 10 mg/kg/day administered for 1 week measured after 22 hrs on day 7 by scintillation counting analysis (reference value: 3.31 +/- 1.37%); assay type: functional; summary of the method: as §3
Rattus norvegicus [24] = assay: Hypocholesterolemic activity in Sprague-Dawley rat assessed as serum cholesterol level at 10 mg/kg/day, po administered via intubation measured on day 16 by Liebermann-Burchard reaction (reference value: 100%); assay type: functional
Rattus norvegicus [25] = assay: Effect on brain weight in rat at 5 mg/kg/day administered for 16 days measured 24 hrs after last drug dosage relative to total body weight (reference value: 0.67 +/- 0.05%); assay type: ADME, organism-based; conditions: in vivo
Rattus norvegicus [26] = assay: Effect on RNA content in rat liver at 10 mg/kg/day administered for 16 days (reference value: 100 +/- 8%); assay type: ADME, organism-based; conditions: in vivo, 384 h
Rattus norvegicus [27] = assay: Hypocholesterolemic activity in rat assessed as [14C]cholesterol level in chyme at 10 mg/kg/day administered for 1 week measured after 22 hrs on day 7 by scintillation counting analysis (reference value: 8.72 +/- 4.95%); assay type: functional; summary of the method: as §2
Rattus norvegicus [28] = assay: Effect on vas deferens and epididymis weight in rat at 1 mg/kg/day administered for 16 days measured 24 hrs after last drug dosage relative to total body weight (reference value: 0.22 +/- 0.04%); assay type: ADME, organism-based; conditions: in vivo

Q: For Cc1ccc(OCC(=O)COc2ccc(C)cc2)cc1, which Activity (Rattus norvegicus [1]) is on record?
A: 234 g

Q: And the Activity (Rattus norvegicus [2])?
A: 56%

Q: What about the Activity (Rattus norvegicus [3]) of the same compound?
A: 71%

Q: And the Activity (Rattus norvegicus [4])?
A: 241 g

Q: What about the Activity (Rattus norvegicus [5]) of the same compound?
A: 0.58%

Q: What about the Activity (Rattus norvegicus [6]) of the same compound?
A: 0.79%

Q: And the Activity (Rattus norvegicus [7])?
A: 28.2 g

Q: And the Activity (Rattus norvegicus [8])?
A: 168 g

Q: What about the Activity (Rattus norvegicus [9]) of the same compound?
A: 0.016%

Q: What about the Activity (Rattus norvegicus [10]) of the same compound?
A: 0.38%

Q: And the Activity (Rattus norvegicus [11])?
A: 68%

Q: What about the Activity (Rattus norvegicus [12]) of the same compound?
A: 1.19%

Q: What about the LD50 [13] of the same compound?
A: 1500 mg/kg

Q: What about the Activity (Rattus norvegicus [14]) of the same compound?
A: 53%

Q: What about the Activity (Rattus norvegicus [15]) of the same compound?
A: 82%

Q: And the Activity (Rattus norvegicus [16])?
A: 22.56%

Q: What about the Activity (Rattus norvegicus [17]) of the same compound?
A: 6.05%

Q: And the Activity (Rattus norvegicus [18])?
A: 0.6%

Q: What about the Activity (Rattus norvegicus [19]) of the same compound?
A: 0.16%

Q: What about the Activity (Rattus norvegicus [20]) of the same compound?
A: 96.75%

Q: And the Activity (Rattus norvegicus [21])?
A: 0.5%

Q: And the Activity (Rattus norvegicus [22])?
A: 0.37%

Q: And the Activity (Rattus norvegicus [23])?
A: 1.82%

Q: What about the Activity (Rattus norvegicus [24]) of the same compound?
A: 58%

Q: What about the Activity (Rattus norvegicus [25]) of the same compound?
A: 0.73%

Q: And the Activity (Rattus norvegicus [26])?
A: 104%

Q: What about the Activity (Rattus norvegicus [27]) of the same compound?
A: 9.21%

Q: What about the Activity (Rattus norvegicus [28]) of the same compound?
A: 0.23%
